Experimental data taken from PMC4834131 (CPT: Pharmacometrics & Systems Pharmacology, 2016).
Values after ≈ are worked out from the molar mass of the structure shown.

Columns and labels:
[1] = PK study after i.v. administration in rats; type: in vivo; conditions: rat, plasma, iv, 90 nmol/kg
glucocorticoid receptor = biological target: T1, glucocorticoid receptor (Rattus norvegicus, UniProt P06536); experiment: In vivo glucocorticoid receptor occupancy study; conditions: iv, read-out: Observed receptor occupancy
T1 sequence (P06536 1-795): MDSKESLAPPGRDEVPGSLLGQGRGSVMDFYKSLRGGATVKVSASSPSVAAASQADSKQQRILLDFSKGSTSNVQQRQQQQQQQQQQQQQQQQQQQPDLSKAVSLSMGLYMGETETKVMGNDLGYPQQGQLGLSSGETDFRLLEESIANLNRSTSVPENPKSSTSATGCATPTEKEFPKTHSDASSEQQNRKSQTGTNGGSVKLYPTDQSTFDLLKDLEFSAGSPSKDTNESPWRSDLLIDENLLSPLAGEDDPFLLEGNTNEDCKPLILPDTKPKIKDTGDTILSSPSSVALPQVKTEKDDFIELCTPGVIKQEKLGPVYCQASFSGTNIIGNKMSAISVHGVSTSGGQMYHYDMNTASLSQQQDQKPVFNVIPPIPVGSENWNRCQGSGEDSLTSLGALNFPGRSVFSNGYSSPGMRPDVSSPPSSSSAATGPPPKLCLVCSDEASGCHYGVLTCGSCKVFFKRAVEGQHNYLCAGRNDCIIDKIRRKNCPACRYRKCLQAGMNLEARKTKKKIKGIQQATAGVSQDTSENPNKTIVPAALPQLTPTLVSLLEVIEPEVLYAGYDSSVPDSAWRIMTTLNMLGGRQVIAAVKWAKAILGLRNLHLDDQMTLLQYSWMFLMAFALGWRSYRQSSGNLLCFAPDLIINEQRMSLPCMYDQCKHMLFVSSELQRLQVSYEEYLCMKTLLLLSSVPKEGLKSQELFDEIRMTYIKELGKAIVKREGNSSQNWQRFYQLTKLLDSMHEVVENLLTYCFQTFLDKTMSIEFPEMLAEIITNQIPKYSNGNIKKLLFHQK

[2] = Estimation of solubility Cs by fitting PBPK model to total lung concentrations; type: in vivo; conditions: rat, inhaled, 11.3 nmol/kg
Method in brief: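 Fit of the whole-body PBPK model with lung disposition to total lung concentrations in rats after nose-only inhalation (lung deposited dose 11.3 nmol/kg). Fitting used nonlinear least squares (Levenberg–Marquardt). The starting value came from an exhaustive sum-of-squares search over a broad range, then 300 candidates within ±200 nM of the best solution. Particle dissolution followed the Nernst–Brunner equation; all other inputs were fixed.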

[3] = In vitro apparent permeability across CaCo2-monolayers; type: in vitro ADME; conditions: human, Caco-2
[4] = Fraction unbound in plasma; type: in vitro ADME
logD7.4 = type: physicochemical; conditions: pH 7.4
[5] = Unbound lung volume of distribution; type: in vitro ADME

- clearance ([1]; CLP (plasma clearance)): 182 mL/min/kg
- Vd ([1]; Vdss (volume of distribution at steady state)): 12.5 L/kg
- receptor occupancy at 0.02 µmol/kg (glucocorticoid receptor): 27 ± 9.7%
- receptor occupancy at 0.75 µmol/kg (glucocorticoid receptor): 100 ± 3.5%
- solubility [2]: 4.53 µM (≈ 2.27 µg/mL)
- Papp [3]: 46.9 ×10⁻⁶ cm/s
- fraction unbound [4]: 0.016
- logD (logD7.4): 4.2
- Vu,lung (unbound lung volume of distribution) [5]: 213.4 mL/g lung tissue
Structure (SMILES): CCC(=O)O[C@]1(C(=O)SCF)[C@H](C)C[C@H]2[C@@H]3C[C@H](F)C4=CC(=O)C=C[C@]4(C)[C@@]3(F)[C@@H](O)C[C@@]21C [fluticasone propionate]
